# SKKanGAS inh = inhibitors of SKKanGAS S. pyogenes growth in kanamycin (SK-promoter or general growth effect). BacTiter-Glo, 6 h. inhibition, % at 7.5 µM. 1.3% of 300,000 active;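 active = mean replicate score, as percent of positive control median, at least 50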;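 note: strain carries kanamycin resistance gene driven by streptokinase promoter and grows in 40 µg/ml kanamycin; loss of luminescence reflects streptokinase promoter inhibition or plain growth inhibition; 0% = median of DMSO wells and 100% = positive control at its reference dose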
# Mdm2-MdmX inh = disrupts the human Mdm2-MdmX interaction. 3% of 330,000 active. inhibition, % at 8 µM. O15151+Q00987. SaOS-2 split-luciferase Mdm2/MdmX complementation, luminescence. AID 485346;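 active = inhibition of at least 50% at 8 µM in the primary screen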
# CSC inhib = blocks cancer stem cells. cancer stem cell-like cells viability, luminescence. inhibition, % at 7.5 µM. 1.1% of 300,000 active. AID 2717; in the data active = inhibition above about 75%; tested in HMLE shEcad cells
# Beta cell apopt = beta cell apoptosis inhibition; INS-1E cytokine-induced death, ATP luminescence, 48 h; percent of positive-control rescue, neutral wells zero; protection from apoptosis, % (no concentration beside the values); 0.8% of 300,000 active; AID 435005;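 active = Every replicate reaches about 75%, or at least half do and their mean reaches it too, limit read from the data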;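 note: 0% = cytokine-treated negative control wells and 100% = positive control rescue; higher means more ATP so stronger rescue from cytokine killing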
# T cruzi repl = T. cruzi replication inhibition | T. cruzi beta-gal in NIH3T3, luminescence, 90 h | inhibition, % (test concentration not listed) | AID 1885 | 1.4% of 300,000 active;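 active = mean inhibition across valid replicates above about 55%, limit read from the data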;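 note: signal also drops with host cell toxicity which is not excluded here; 0% = plate median of DMSO wells and 100% = zero luminescence signal; higher percent means less beta-gal luminescence so fewer parasites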
#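 Material: NIH/3T3 host cells with β-galactosidase reporter T. cruzi; Input: 5,000 host fibroblasts per well; Medium: DMEM, 2% fetal bovine serum; Compound: 50 nL DMSO compound solution per well; Schedule: 3 h host attachment, then at least 90 h co-culture; Detection: luminescent β-galactosidase signal after 60 min lysis.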
# Calb FLC = affects C. albicans growth with fluconazole. C. albicans CaCi-2 (fluconazole-resistant clinical isolate) + fluconazole, Alamar Blue growth, 48 h. growth inhibition, % (test concentration not listed). 0.57% of 300,000 active;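 active = growth inhibition above about 58% in most replicates, limit read from the data, passing the limit was not always enough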;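 note: all wells also contain fluconazole at 8 µg/ml as a sub-toxic cotreatment; 0% = median of DMSO wells and 100% = median of geldanamycin control wells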
# Mdm2 MdmX conf = human Mdm2/MdmX binding inhibition, confirmed; inhibition, % at 8 µM; 55% of 10,000 active; luminescent assay; shares compounds with Mdm2-MdmX inh; AID 489028; in the data active = inhibition above about 40%
# Full FLuc ctr = full-length luciferase inhibition in Mdm2/MdmX counter-screen; SaOS-2 full-length luciferase counterscreen, luminescence; AID 504607; 77% of 6,200 active; shares compounds with Mdm2-MdmX inh; inhibition, % at 8 µM;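 active = mean inhibition at 8 µM reaching about 37%, which flags the compound as non-specific, limit read from the data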;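 note: p53-null SaOS-2 cells with luciferase driven by a doxycycline-inducible promoter; compound on cells about two nights before reading with doxycycline added after day one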
# * = called active by the depositor; ? = inconclusive; . = no result shown. The list is not random: actives were taken first. Their share in the collection is about 5.7%.
SMILES,SKKanGAS inh,Mdm2-MdmX inh,CSC inhib,Beta cell apopt,T cruzi repl,Calb FLC,Mdm2 MdmX conf,others
COc1ccc(O)c(/C=N/NC(=O)c2ccc(CSc3nc(C)cc(C)n3)cc2)c1,16,77*,110*,?,41,119*,74*,Full FLuc ctr=31
CC(NCCC(c1ccccc1)c1ccccc1)c1ccccc1 (stereo not drawn),2,58*,18,19,15,.,16,
Cc1ccnc(NC(=O)Cc2ccc(-c3ccccc3)cc2)c1,33,91*,-1,71,16,-3,94*,Full FLuc ctr=145*
COc1ccc(Nc2c3c(nc4ccc(C)cc24)CCC3)cc1,6,9,5,38,30,-28,.,
COc1cc(NC(=O)c2cccc(C)c2)ccc1NC(=O)c1cc2ccccc2o1,0,67*,16,14,-1,-2,36,Full FLuc ctr=81*
Clc1ccccc1-c1nnc2sc(-c3ccc4c(c3)OCO4)nn12,20,65*,54,3,-7,37,40,Full FLuc ctr=83*
O=C(CCC(=O)N(CC(=O)NC1CCCC1)Cc1ccccc1Cl)Nc1nccs1,-5,-21,-14,2,18,0,.,
Cc1cnn(-c2cc(N/N=C/c3ccccc3F)ncn2)c1,-8,64*,-7,-3,-7,-1,24,
O=C(Cn1cc(S(=O)(=O)Cc2ccc([N+](=O)[O-])cc2)c2ccccc21)N1CCOCC1,-5,10,-8,-3,-1,.,.,
O=[N+]([O-])c1cc(Cl)ccc1Oc1ccc(-c2nnco2)cc1,0,14,-5,-11,-4,19,.,
CC(C)C[C@H](NC(=O)N1c2ccccc2NC(=O)[C@@H]1C(C)C)C(=O)N[C@@H](Cc1ccccc1)C(=O)O,3,13,-3,0,-17,-4,.,
COc1ccc2c(c1)cc1c(=O)n(CC(=O)NC(C)CCc3ccccc3)nc(C)n12 (stereo not drawn),-3,15,3,-6,-8,6,.,
COc1ccc2c(c1)O[C@@H](c1cccc(C(F)(F)F)c1)[C@H](O)C2=O,0,55*,15,33,6,-15,60*,Full FLuc ctr=36*
Cc1nc2ccccn2c1C(=O)/C=C/c1cccc([N+](=O)[O-])c1,7,99*,88*,102*,10,21,97*,Full FLuc ctr=28
CC(=O)c1ccc2c(c1)C1C=CCC1C(c1cc3c(cc1Br)OCO3)N2 (stereo not drawn),15,67*,52,12,18,-4,47*,Full FLuc ctr=57*
CN(CC(=O)Nc1ccccc1Cl)C(=O)CN1C(=O)NC(c2ccccc2)(c2ccccc2)C1=O,.,-12,-9,-10,.,.,.,
N=c1n(CC(=O)c2cccc([N+](=O)[O-])c2)c2ccccc2n1Cc1ccccc1,13,92*,24,25,11,-21,5,
Cc1cnn(-c2cc(N/N=C/c3cccc(F)c3)ncn2)c1,-4,75*,-14,-6,-7,-12,26,
COc1ccc(CN(C)CC(O)COC(c2ccc(OC)cc2)c2ccc(OC)cc2)cc1 (stereo not drawn),3,33,.,10,7,5,.,
O=C(CN1C(=O)NC2(CCCC2)C1=O)NCc1ccccc1,.,2,-5,-4,.,.,.,
Cc1cc(/C=C(\C#N)C(=O)N2CCOCC2)c(C)n1C1CCCC1,4,64*,0,1,-19,3,68*,Full FLuc ctr=158*
COc1ccccc1N1CC(C)(C)C(=O)N(C(=O)c2ccc(C)cc2)C1=S,2,30,-10,2,-26,1,.,
COc1ccc(OC)c(NC(=O)CC2SC(=Nc3ccc(F)cc3)N(CCC3=CCCCC3)C2=O)c1 (stereo not drawn),10,21,26,27,37,5,.,
CCCCC(=O)Nc1cnc(NC(=O)c2cccs2)cc1C,3,-22,-4,15,0,10,.,
CCOC(=O)c1sc(NC(=O)CSc2nc(-c3ccco3)cc(C(F)(F)F)n2)c(C(=O)OC)c1C,9,73*,14,-6,2,12,29,Full FLuc ctr=17

# Screens from PubChem.
